Data reported in ChEMBL document CHEMBL1134467, “Novel, nonpeptidic cyanamides as potent and reversible inhibitors of human cathepsins K and L” (J Med Chem, 2001).

Key:
[1] = molecular target: T1, Cathepsin K (Homo sapiens, UniProt P43235); test: Inhibitory activity tested against Human Cathepsin K using Z-Phe-Arg-pNA as substrate
T1 sequence (P43235 whole entry): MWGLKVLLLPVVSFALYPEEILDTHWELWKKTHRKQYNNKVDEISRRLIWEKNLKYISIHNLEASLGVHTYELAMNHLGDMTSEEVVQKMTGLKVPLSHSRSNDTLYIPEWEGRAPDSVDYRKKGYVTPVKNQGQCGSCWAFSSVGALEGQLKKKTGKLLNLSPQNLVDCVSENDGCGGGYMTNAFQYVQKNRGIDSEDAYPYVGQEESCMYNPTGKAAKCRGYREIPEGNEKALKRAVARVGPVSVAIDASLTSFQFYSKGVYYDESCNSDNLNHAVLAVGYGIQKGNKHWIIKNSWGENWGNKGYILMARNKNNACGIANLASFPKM

[2] = molecular target: Cathepsin B (Homo sapiens, UniProt P07858); test: Inhibitory activity tested against Human Cathepsin B using Z-Phe-Arg-pNA as substrate
[3] = molecular target: Procathepsin L (Homo sapiens, UniProt P07711); test: Inhibitory activity tested against Human Cathepsin L using Z-Phe-Arg-pNA as substrate
Procathepsin L, sequence (P07711 whole entry): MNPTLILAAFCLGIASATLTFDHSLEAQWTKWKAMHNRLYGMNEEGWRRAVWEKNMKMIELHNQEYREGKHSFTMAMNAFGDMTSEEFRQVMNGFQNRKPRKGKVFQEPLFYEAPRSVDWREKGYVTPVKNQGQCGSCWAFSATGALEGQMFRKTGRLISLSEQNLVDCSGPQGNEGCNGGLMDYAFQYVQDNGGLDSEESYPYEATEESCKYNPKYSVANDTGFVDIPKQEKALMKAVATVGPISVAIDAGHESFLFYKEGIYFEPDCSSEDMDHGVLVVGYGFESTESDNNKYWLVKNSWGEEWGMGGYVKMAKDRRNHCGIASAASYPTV

[4] = molecular target: T1, Cathepsin K; test: Inhibition of Cathepsin K at pH 7
Method in brief: (§1)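 Recombinant human cathepsin K IC50 without glutathione at pH 5.5 or 7.0. Compound preincubated 30 min with enzyme, then 25 μM Z-Phe-Arg-pNA added. Activity read as OD increase at 405 nm. Percent inhibition set against a vehicle control. IC50 from a four-parameter logistic fit.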

[5] = molecular target: T1, Cathepsin K; test: Effect of 10 mM of GSH on the inhibitory activity against Cathepsin K, at pH 7
Method in brief: (§2)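 Recombinant human cathepsin K IC50 with 10 mM glutathione at pH 5.5 or pH 7.0. Compounds preincubated 30 min with GSH before enzyme addition, then 30 min with enzyme before 25 μM Z-Phe-Arg-pNA. Activity read as OD increase at 405 nm. IC50 fitted to a four-parameter logistic model.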

[6] = molecular target: T1, Cathepsin K; test: Inhibition of Cathepsin K at pH 5.5; method in brief: as §1
[7] = molecular target: T1, Cathepsin K; test: Effect of 10 mM of GSH on the inhibitory activity of compound against Cathepsin K, at pH 5.5; method in brief: as §2
[8] = molecular target: T1, Cathepsin K; test: Inhibitory activity tested against Human Cathepsin K […] using gelatinase assay
Method in brief: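 Recombinant human cathepsin K gelatinase activity on DQ gelatin, 0.25 mg/mL final. Run in 50 mM MES pH 5.5 with 2.5 mM DTT, 2.5 mM EDTA and 10% DMSO, enzyme 2–4 nM, 30 min compound preincubation. Fluorescein release read at ex 495/em 515 nm. IC50 from a four-parameter logistic fit.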

[9] = molecular target: T1, Cathepsin K; test: Inhibitory constant against human cathepsin K
Method in brief: (§3)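 Slow-binding kinetics with cathepsin K (0.1 nM final, added to start the reaction) in 50 mM MES pH 5.5, 2.5 mM DTT, 2.5 mM EDTA, 10% DMSO, room temperature, stirred 1 mL cells. Z-Phe-Arg-AMC at 10-fold below Km (Km 30 μM), fluorescence ex 355/em 460 nm. Progress curves fitted for kobs; Ki, kon, koff averaged over at least three inhibitor concentrations.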

[10] = molecular target: T2, Cathepsin K (Homo sapiens) (UniProt P43235); test: Pre-steady-state kinetic parameter for inhibition of human cathepsin K; method in brief: as §3
T2 sequence (whole entry): T1 sequence (P43235 whole entry)

[11] = Bioavailability after oral administration of 20 mg/kg in rat; format: ADME, organism-based; details: in vivo
Method in brief: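 Rats dosed orally at 20 mg/kg as a 1% methocel suspension, dosing volume 10 mL/kg; plasma levels followed over time and oral bioavailability derived.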

[12] = Half life period in rat after (iv) administration; format: ADME, organism-based; details: in vivo
Method in brief: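 Rats dosed intravenously in PEG-200/water (3:2), dosing volume 1 mL/kg; half-life derived from mean plasma levels.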

[13] = molecular target: T3, Papain (Carica papaya, UniProt P00784); test: Inhibitory activity tested against papain at a pH 5.5
T3 sequence (P00784 whole entry): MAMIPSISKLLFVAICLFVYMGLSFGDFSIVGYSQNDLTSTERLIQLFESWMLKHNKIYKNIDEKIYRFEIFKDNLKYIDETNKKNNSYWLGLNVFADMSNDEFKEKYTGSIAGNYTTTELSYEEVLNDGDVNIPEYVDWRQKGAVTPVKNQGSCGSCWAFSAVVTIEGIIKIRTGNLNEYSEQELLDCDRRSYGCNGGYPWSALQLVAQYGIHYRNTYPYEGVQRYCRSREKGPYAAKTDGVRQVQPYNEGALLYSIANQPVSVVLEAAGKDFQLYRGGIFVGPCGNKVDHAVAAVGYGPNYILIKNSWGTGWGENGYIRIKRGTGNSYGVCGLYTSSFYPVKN

Compound | IC50 [1] | IC50 [2] | IC50 [3] | IC50 [4] | IC50 [5] | IC50 [6] | IC50 [7] | IC50 [8] | IC50 [9] | Ki [9] | k off [10] | k on [10] | bioavailability [11] | half-life [12] | IC50 [13]
CCN(C#N)CC | > 100000 nM | > 100000 nM | > 100000 nM |  |  |  |  |  |  |  |  |  |  |  | 
N#CN1CC(CNC(=O)c2ccccc2)C1 | 70 nM | 250 nM | 650 nM |  |  |  |  |  |  |  |  |  |  |  | 
N#CN1CC(CNC(=O)C2CCCCC2)C1 |  |  |  | 38 nM | > 100000 nM | 16 nM | 27 nM | 10 nM |  |  |  |  |  |  | 
N#CN1CC(OCC2CCCCC2)C1 | 20 nM | 500 nM | 100 nM |  |  |  |  |  |  |  |  |  |  |  | 
N#CN1CCC(COCc2ccccc2)C1 (stereo not given) | 100 nM | 1100 nM | 150 nM |  |  |  |  |  |  |  |  |  |  |  | 
N#CN1CCC(NC(=O)c2ccc(-c3ccccc3)cc2)C1 (stereo not given) | 290 nM | 300 nM | 850 nM |  |  |  |  |  |  |  |  |  |  |  | 
N#CN1CCC(CNS(=O)(=O)c2ccccc2)C1 (stereo not given) | 200 nM | 1500 nM | 350 nM |  |  |  |  |  |  |  |  |  |  |  | 
N#CN1CCC(NC(=O)c2ccccc2)C1 (stereo not given) | 370 nM | 4200 nM | 1750 nM |  |  |  |  |  |  |  |  |  |  |  | 
N#CN1CCC1 | 100 nM | 2000 nM | 430 nM | 880 nM | > 100000 nM | 450 nM | 480 nM |  |  |  |  |  |  |  | 
N#CN1CC(OCc2ccccc2)C1 | 40 nM | 500 nM | 100 nM |  |  |  |  |  |  |  |  |  |  |  | 
N#CN1CCCC1CNC(=O)c1ccccc1 (stereo not given) | 13700 nM | 75000 nM | 23000 nM |  |  |  |  |  |  |  |  |  |  |  | 
N#CN1Cc2cc3ccccc3nc2C1 | 370 nM | 2300 nM | 450 nM | 280 nM | 11400 nM | 340 nM | 360 nM | 360 nM | 370 nM | 380 nM | 0.0025 s⁻¹ | 6590 M⁻¹ s⁻¹ |  |  | 
N#CN1CCC(NS(=O)(=O)c2ccccc2)C1 (stereo not given) | 50 nM | 1400 nM | 80 nM |  |  |  |  | 18 nM | 81 nM | 90 nM | 0.0019 s⁻¹ | 19900 M⁻¹ s⁻¹ | 38% | 2 h | 230 nM
N#CN1CCCC1CNS(=O)(=O)c1ccccc1 (stereo not given) | 12100 nM |  | 11500 nM |  |  |  |  |  |  |  |  |  |  |  | 
N#CN1CCCC1 [CYANO-PYRROLIDINE] | 1000 nM | 15000 nM | 4000 nM | 2300 nM | 3400 nM | 1630 nM | 1500 nM |  |  |  |  |  |  |  | 
N#CN1CC(CNS(=O)(=O)c2ccccc2)C1 | 20 nM | 300 nM | 50 nM |  |  |  |  |  | 17 nM | 20 nM | 0.0028 s⁻¹ | 141000 M⁻¹ s⁻¹ |  |  | 
N#CN1CCC(NC(=O)OCc2ccccc2)C1 (stereo not given) | 40 nM | 200 nM | 54 nM | 50 nM | 150 nM | 60 nM | 90 nM | 20 nM | 40 nM | 140 nM | 0.0056 s⁻¹ | 67300 M⁻¹ s⁻¹ |  |  | 
